Assay outcomes as filed in PubChem.
Rows were chosen to be rich in hits. Some 1.2% of all compounds tested hit in one or more screens of this group.
MsrA inh = inhibitors of bovine MsrA | purified bovine MsrA, absorbance read-out | inhibition, % at 15.5 µM | hit rate 0.75% among 360,000 | AID 651718
MsrA act = activates bovine MsrA enzyme; activation, % at 10.6 µM; purified bovine MsrA, absorbance read-out; hit rate 0.3% among 360,000; in the data active = activation above about 7.5%
procasp3 activ = procaspase-3 (human) activation. P42574. recombinant procaspase-3 D3A, Ac-DEVD-pNA absorbance 405 nm. activation, % at 8.5 µM. hit rate 0.11% among 330,000. AID 463141;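 active = activation above the mean of all tested compounds plus 3 SD, cut at about 21% in these data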
Target sequence (P42574 whole entry D9A/D28A/D175A): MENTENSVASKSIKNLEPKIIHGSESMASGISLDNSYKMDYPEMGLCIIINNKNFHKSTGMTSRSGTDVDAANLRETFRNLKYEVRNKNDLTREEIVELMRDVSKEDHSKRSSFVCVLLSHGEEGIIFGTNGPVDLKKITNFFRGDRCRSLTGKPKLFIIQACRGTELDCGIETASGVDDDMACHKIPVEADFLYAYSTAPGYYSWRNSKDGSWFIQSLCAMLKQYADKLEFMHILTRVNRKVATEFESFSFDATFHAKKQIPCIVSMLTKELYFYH
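Assay system – Procaspase-3 D3A mutant · Benchmarks – DMSO low control, extra-enzyme high control · Technique – 405 nm absorbance of p-nitroaniline, reads at 0 and 120 min · Doses – 8.5 µM nominal · Measure – % activation between DMSO and enzyme-spiked controls · Also added – Ac-DEVD-pNA chromogenic peptide substrate · Schedule – 1 h compound preincubation, 2 h substrate hydrolysis at 25 °C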
procasp7 counter = counter-screen for procaspase-3 activators: activators of human procaspase-7; recombinant procaspase-7, Ac-DEVD-pNA absorbance 405 nm; D23A/D198A/D206A triple mutant, cannot self-cleave; scale: DMSO 0, 5 µM enzyme 100; hit rate 0.093% among 330,000; activation, % at 8.5 µM; P55210;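 active = percent activation above the screen-wide mean plus 3 SD, cut at about 25% in these data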
Target sequence (P55210 whole entry D23A/D198A/D206A): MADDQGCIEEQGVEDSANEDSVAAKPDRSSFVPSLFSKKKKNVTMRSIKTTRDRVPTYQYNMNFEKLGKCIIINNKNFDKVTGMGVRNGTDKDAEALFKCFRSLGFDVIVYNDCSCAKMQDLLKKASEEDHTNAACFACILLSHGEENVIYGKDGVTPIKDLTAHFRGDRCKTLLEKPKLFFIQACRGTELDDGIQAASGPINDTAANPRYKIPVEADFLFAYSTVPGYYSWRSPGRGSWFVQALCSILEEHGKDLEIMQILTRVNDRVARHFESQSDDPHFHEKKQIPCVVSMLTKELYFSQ
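Detection: p-Nitroaniline absorbance at 405 nm, read at 0 and 120 min; system: Uncleavable procaspase-7 mutant enzyme; evaluation: % activation from two-timepoint absorbance difference, scaled to controls; times: 1 h enzyme–compound preincubation and 2 h substrate reaction, both 25 °C; buffer or medium: Zinc-free HEPES pH 7.4 with 300 mM NaCl, 0.01% Triton X-100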
MsrA conf = confirmation of bovine MsrA inhibitors; shares compounds with MsrA inh; hit rate 41% among 2,300; purified bovine MsrA, absorbance read-out; AID 651822; inhibition, % at 15.5 µM;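 note: coupled to thioredoxin reductase with NADPH and selenocystamine and DMSO as substrate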
Of the large screens only hits and unclear results are named; the others gave an inactive call (follow-up assays come after a bar, where shown). Cut-off read from the data, not from the text of the source, unless noted: active = inhibition above about 4.5%; inactive = the rest.

Cn1c(=NC(=O)c2ccco2)sc2ccccc21	MsrA inh 7.5 | MsrA conf 5.6
Nc1ccccc1Nc1ccc([N+](=O)[O-])cc1[N+](=O)[O-]	MsrA inh 17 | MsrA conf 9.4
O=[N+]([O-])c1cc([N+](=O)[O-])c(Oc2cccc(Cl)c2Cl)cc1NN1CCCCC1	none
c1ccc2c(c1)CCCN2c1nc2ccccc2n2cnnc12	MsrA inh 12 | MsrA conf 12
N#C/C(=C\C=C\c1ccccc1)C(=O)N1CCCC1	MsrA inh 4.8 | MsrA conf 4.8
Cc1nnc(N/N=C/c2ccc(-c3ccc(Br)cc3)o2)n1N	none
CC(SC(C)C(=O)NN=Cc1c[nH]c2ccccc12)C(=O)NN=Cc1c[nH]c2ccccc12 (stereo not given)	MsrA inh 5.0 (no result: procasp3 activ, procasp7 counter) | MsrA conf inactive
C(=N\N1CCOCC1)/c1cn(-c2ccccc2)nc1-c1ccccc1	MsrA inh 7.0 | MsrA conf inactive
CN(C(=O)c1cccc(NC(=O)Cc2ccc(NC(=O)C3CCN(C(=O)c4ccccc4)CC3)cc2)c1)C1CC1	none (no result: procasp3 activ, procasp7 counter)
CN(C)/N=C/c1ccc([N+](=O)[O-])cc1[N+](=O)[O-]	MsrA inh 7.7 | MsrA conf inactive
CCCN1CCCCC(NC(=O)c2ccc(F)c(F)c2)C1=O (stereo not given)	none (no result: MsrA act, procasp3 activ, procasp7 counter)
C#CCNC(=O)C[C@H]1C[C@@]2(C(=O)OC)C(=C[C@H](C(C)(C)C)O[C@@H]2C)N(CCC2=CCCCC2)C1=O	none (no result: MsrA act, procasp3 activ, procasp7 counter)
NC(=O)N/N=C/c1ccc(-c2ccc(S(=O)(=O)Nc3ncccn3)cc2)o1	MsrA inh 5.7 (no result: procasp3 activ, procasp7 counter) | MsrA conf 6.4
C=CCCC[C@H]1OC(=O)[C@H](C)NC(=O)[C@H](C(C)C)NC(=O)[C@@H]2CCCN2C(=O)[C@H](Cc2ccccc2)OC(=O)[C@@H](C(C)C)N(C)C(=O)[C@H](C(C)C)NC(=O)C1(C)C	none (no result: MsrA act, procasp3 activ, procasp7 counter)
COc1cccc(/C=N/NC(=O)c2cc3c(OC)c(OC)ccc3[nH]2)c1OC	MsrA inh 6.3 (no result: procasp3 activ, procasp7 counter) | MsrA conf 4.6
COc1ccc(/C=N\NC(=O)/C(=C\Nc2nccc(C)n2)NC(=O)c2ccccc2)cc1	MsrA inh 8.2 | MsrA conf 7.7
O=c1oc2ccccc2c(NC(c2ccccc2)c2ccccc2)c1[N+](=O)[O-]	MsrA inh 62 | MsrA conf 56
CNc1oc(-c2ccc(Cl)cc2)nc1C#N	MsrA inh 4.8 | MsrA conf inactive
C[C@H](CO)N1C[C@H](C)[C@@H](CN(C)C(=O)NC2CCCCC2)OCc2cn(nn2)CCCC1=O	none (no result: MsrA act, procasp3 activ, procasp7 counter)
CN(C)c1nc(C#N)nc(N2CCOCC2)n1	none
CCc1occc(=O)c1Oc1cc(NN2CCCCC2)c([N+](=O)[O-])cc1[N+](=O)[O-]	MsrA inh 13 | MsrA conf 9.0
O=c1c2cc(F)ccc2sn1-c1ccccc1Cl	none (no result: procasp3 activ, procasp7 counter)
COc1ccc(CNC(=O)N(C)C[C@@H]2OCc3ccccc3-c3c(n(C)c4ccccc34)C(=O)N([C@@H](C)CO)C[C@@H]2C)cc1	none (no result: MsrA act, procasp3 activ, procasp7 counter)
O=S1(=O)c2ccc(Br)cc2OCCC2CCCCN21 (stereo not given)	none (no result: MsrA act, procasp3 activ, procasp7 counter)
COc1ccc(C=CC(C)=NNC(=O)c2ccncc2)cc1	MsrA inh 5.3 (no result: procasp3 activ, procasp7 counter) | MsrA conf 6.0
O=C(O)c1cccc(-c2ccc(/C=N/NC(=O)c3cccnc3)o2)c1	MsrA inh 5.9 | MsrA conf 6.7
COc1ccc(OCC2CN(Cc3ccccc3)S(=O)(=O)CCO2)cc1 (stereo not given)	none (no result: MsrA act, procasp3 activ, procasp7 counter)
CN1CCCCC(NC(=O)c2c(F)cccc2F)C1=O (stereo not given)	none (no result: MsrA act, procasp3 activ, procasp7 counter)
COC(=O)C1=C(C)N(Cc2ccccc2C(F)(F)F)C(=NCc2ccc(C(F)(F)F)cc2)NC1c1ccccc1 (stereo not given)	none (no result: MsrA act, procasp3 activ, procasp7 counter)
Cc1c(NC(=S)/C=C2\N(C)c3ccccc3C2(C)C)c(=O)n(-c2ccccc2)n1C	none
COc1cccc(C2=NCCc3cc4c(cc32)OCO4)c1OC	none
COC1C(O)CCC2(CO2)C1C1(C)OC1CC=C(C)C (stereo not given)	none (no result: MsrA act, procasp3 activ, procasp7 counter)
COC(=O)Cc1nnn2c1[C@@H](C)[C@@H](c1ccccc1Br)O[C@@H](C)C2	none (no result: MsrA act, procasp3 activ, procasp7 counter)
CCOC(=O)c1nnn(-c2nonc2-n2cccc2)c1CCl	MsrA inh 6.4 | MsrA conf 5.3
O=C1N=C(N2C=CC(=C3C=CNC=C3)C=C2)/C(=C/N=NC(=O)c2ccccc2)S1	MsrA inh 11 | MsrA conf 11
COC(=O)[C@]12C[C@H](CC(=O)NCC34CC5CC(CC(C5)C3)C4)C(=O)N(Cc3ccccc3)C1=C[C@H](C1CCCC1)O[C@@H]2C	none (no result: MsrA act, procasp3 activ, procasp7 counter)
O=Cc1cn(-c2ccccc2)nc1-c1cccnc1	MsrA inh 11 | MsrA conf inactive
COc1ccc(/C=C(/NC(=O)c2ccccc2)C(=O)N/N=C/c2ccncc2)cc1	MsrA inh 6.0 | MsrA conf 4.9
COC(=O)[C@H](Cc1ccccc1)N1CC(N2CCCC2)CS1(=O)=O (stereo not given in full)	none (no result: MsrA act, procasp3 activ, procasp7 counter)
COc1ccc(C(=O)N2CCC[C@@H]2C(=O)N2CCC[C@@H]2C(=O)NCc2ccccc2)cc1F	none (no result: MsrA act, procasp3 activ, procasp7 counter)
Cc1c(C(=O)O)cccc1-c1ccc(C=O)o1	MsrA inh 5.0 | MsrA conf inactive
COc1cccc(/C=N/NC(=O)c2cc3c(OC)cccc3[nH]2)c1OC	MsrA inh 5.3 | MsrA conf inactive
COc1ccc(CNC(=O)c2ccc(=O)oc2)cc1OC	MsrA inh 9.9 | MsrA conf 8.7
O=Cc1cn(-c2ccccc2)nc1-c1ccccc1	MsrA inh 14 | MsrA conf 11
O=C(O)c1ccc(N(c2ccccc2)c2ccccc2)cc1	MsrA inh 5.1 | MsrA conf inactive
Cc1cccc(C2=CC(=O)CC(C)(C)C2=O)c1	none (no result: MsrA act, procasp3 activ, procasp7 counter)
COc1ccc(NC(=O)/C(C#N)=C\c2ccc(-c3cccc(C(=O)O)c3C)o2)cc1	none
COc1ccccc1/C=N/NC(=O)c1cc2c(OC)c(OC)ccc2[nH]1	none (no result: procasp3 activ, procasp7 counter)
CC(C)Oc1ccc(C(=O)N/N=C/c2ccc(-c3ccc(S(=O)(=O)Nc4ncccn4)cc3)o2)cc1	none
O=[N+]([O-])c1cccc(-c2ccc(C(=S)N3CCOCC3)o2)c1	MsrA inh 5.1 | MsrA conf 5.6
COc1ccc(CC(=O)NCc2ccc3c(c2)OCO3)cc1	none
O=Cc1cn(-c2ccccc2)nc1-c1ccncc1	MsrA inh 6.0 | MsrA conf inactive
COC(=O)c1sccc1NC(=O)c1ccc(Br)o1	MsrA inh 5.7 | MsrA conf inactive
CN(C(=O)c1cn(C)c2ccccc12)c1ccc(Oc2cccnc2)cc1	none (no result: MsrA act, procasp3 activ, procasp7 counter)
Cc1ccc(S(=O)(=O)N(C)[C@H]2C[C@H]3c4[nH]c5cccc(-c6ccccc6)c5c4CCN3C(=O)[C@H]2[C@H](C)O)cc1	none (no result: MsrA act, procasp3 activ, procasp7 counter)
CCOC(=O)N1CCN(C2=C(NS(=O)(=O)c3ccc(NC(C)=O)cc3)C(=O)c3ccccc3C2=O)CC1	none
CC(C)(C)S(=O)(=O)N1Cc2cc(CO)ccc2[C@@H]1CCO	none (no result: MsrA act, procasp3 activ, procasp7 counter)
COc1ccc(/C=C(/NC(=O)c2ccc(Br)o2)C(=O)Nc2cccc(C(=O)O)c2)cc1	MsrA inh 5.7 (no result: procasp3 activ, procasp7 counter) | MsrA conf inactive
COc1ccc(/C=N/NC2=NS(=O)(=O)c3ccccc32)cc1OC	MsrA inh 4.8 | MsrA conf inactive
O=Cc1cnc(N2CCCCC2)s1	MsrA inh 5.0 | MsrA conf 6.9
Cc1c(N=C/C=C2\N(C)c3ccccc3C2(C)C)c(=O)n(-c2ccccc2)n1C	MsrA inh 6.1 | MsrA conf 4.9
